ChEMBL document CHEMBL1629539, “Configuration of the 5'-methyl group modulates the biophysical and biological properties of locked nucleic acid (LNA) oligonucleotides” (J Med Chem, 2010)
The source made the active and inactive calls. The rule behind the calls is not given here.

Columns and labels:
Mus musculus [1] = experiment: Toxicity in BALB/c mouse assessed as increase in spleen weight at 4.5 mg/kg, ip administered twice weekly for 3 weeks measured after 72 hrs post last dose; type: organism-based; parameters: dose 4.5 mg/kg, route intraperitoneal; conditions: in vivo
Procedure, shortened: (§1)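 Balb-c mice (n = 4/group) dosed ip twice a week for 3 weeks at 0.5, 1.5, 4.5 and 15 mg/kg of PTEN-targeting 14-mer phosphorothioate gapmer. Sacrifice 72 h after last dose. Liver PTEN mRNA by quantitative RT-PCR as % versus saline, with ED50 derived from dose-response. Plasma ALT (IU/L) recorded. Spleen weight given as fold increase over saline group.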

Mus musculus [2] = experiment: Reduction in PTEN mRNA expression in ip dosed BALB/c mouse liver administered twice weekly for 3 weeks measured after 72 hrs post last dose; type: functional; procedure, shortened: as §1
Mus musculus [3] = experiment: Hepatoprotective activity in BALB/c mouse assessed as reduction of plasma alanine amino transferase levels at 15 mg/kg, ip administered twice weekly for 3 weeks measured after 72 hrs post last dose; type: functional, organism-based; parameters: dose 15 mg/kg; procedure, shortened: as §1
Mus musculus [4] = experiment: Hepatoprotective activity in BALB/c mouse assessed as at 46 mg/kg, ip assessed as reduction of plasma alanine amino transferase levels after 72 hrs post dose; type: functional, organism-based; parameters: dose 46 mg/kg
Procedure, shortened: (§2)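 Balb-c mice, 4 per group, one ip dose at 23 or 46 mg/kg of 14-mer fully phosphorothioate gapmer ASO targeting PTEN. Sacrifice 72 h after dosing. Liver PTEN mRNA quantified by quantitative RT-PCR, expressed as % down-regulation versus saline-treated animals. Plasma ALT (IU/L) measured after sacrifice.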

Mus musculus [5] = experiment: Reduction in PTEN mRNA expression in BALB/c mouse liver at 46 mg/kg, ip measured 72 hrs post dose by Rt-PCR; type: functional, organism-based; parameters: dose 46 mg/kg; procedure, shortened: as §2
Mus musculus [6] = experiment: Reduction in PTEN mRNA expression in BALB/c mouse liver at 23 mg/kg, ip measured 72 hrs post dose by Rt-PCR; type: functional, organism-based; parameters: dose 23 mg/kg; procedure, shortened: as §2
Mus musculus [7] = experiment: Hepatoprotective activity in BALB/c mouse assessed as at 23 mg/kg, ip assessed as reduction of plasma alanine amino transferase levels after 72 hrs post dose; type: functional, organism-based; parameters: dose 23 mg/kg; procedure, shortened: as §2
Mus musculus [8] = experiment: Toxicity in BALB/c mouse assessed as increase in spleen weight at 1.5 mg/kg, ip administered twice weekly for 3 weeks measured after 72 hrs post last dose; type: organism-based; parameters: dose 1.5 mg/kg, route intraperitoneal; conditions: in vivo; procedure, shortened: as §1

SMILES: Cc1cn([C@@H]2O[C@@]3(COP(O)(=S)O[C@H]4[C@H]5OC[C@]4(COP(O)(=S)O[C@H]4[C@H]6OC[C@]4(COP(O)(=S)O[C@H]4[C@H]7OC[C@]4(COP(O)(=S)O[C@H]4[C@H]8OC[C@]4(COP(O)(=S)O[C@H]4[C@H]9OC[C@]4(COP(O)(=S)O[C@H]4[C@H]%10OC[C@]4(COP(O)(=S)O[C@H]4[C@H]%11OC[C@]4([C@H](C)O)O[C@H]%11n4ccc(=O)[nH]c4=O)O[C@H]%10n4ccc(N)nc4=O)O[C@H]9n4cnc9c(N)ncnc94)O[C@H]8n4cc(C)c(=O)[nH]c4=O)O[C@H]7n4cnc7nc(N)[nH]c(=O)c74)O[C@H]6n4cnc6nc(N)[nH]c(=O)c64)O[C@H]5N4CCC(N)=NC4=O)CO[C@@H]2[C@@H]3OP(O)(=S)OC[C@@]23CO[C@@H]([C@H](n4cnc5nc(N)[nH]c(=O)c54)O2)[C@@H]3OP(O)(=S)OC[C@@]23CO[C@@H]([C@H](n4ccc(N)nc4=O)O2)[C@@H]3OP(O)(=S)OC[C@@]23CO[C@@H]([C@H](n4cnc5c(N)ncnc54)O2)[C@@H]3OP(O)(=S)OC[C@@]23CO[C@@H]([C@H](n4cnc5nc(N)[nH]c(=O)c54)O2)[C@@H]3OP(O)(=S)OC[C@@]23CO[C@@H]([C@H](n4ccc(N)nc4=O)O2)[C@@H]3OP(O)(=S)OC[C@@]23CO[C@@H]([C@H](n4ccc(=O)[nH]c4=O)O2)[C@@H]3O)c(=O)[nH]c1=O (some centres undefined)
- Activity (Mus musculus [1]): Non-toxic
- ED50 (Mus musculus [2]): 6 mg/kg
- inhibition (Mus musculus [2]): Dose-dependent effect
- Activity (Mus musculus [3]): Active
- Activity (Mus musculus [4]): Active
- inhibition (Mus musculus [5]): Active
- inhibition (Mus musculus [6]): inactive
- Activity (Mus musculus [7]): Active
- Activity (Mus musculus [8]): Non-toxic
